From ChEMBL document CHEMBL1124612, “Synthesis and structure-activity relationships of a series of anxioselective pyrazolopyridine ester and amide anxiolytic agents” (J Med Chem, 1989)
pIC50: −log10 of the molar value. Activity calls are given as the source filed them. The rule behind the calls is not given here.

How the values were obtained:
[1] = tested on: Rattus norvegicus; assay: Minimum effective dose (po) tested for its anxiolytic activity in rat using the shock-induced suppression of drinking (SSD) test.; type: functional; settings: read-out: MED
In short: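 Rats (n = 8 per dose) were dosed orally at one or more levels and then run in the shock-induced suppression of drinking conflict test. MED is the dose producing a significant rise (p < 0.05, Student's t test) in mean shocks accepted relative to vehicle-treated controls.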

[2] = biological target: GABA-A receptor; anion channel; assay: Inhibition of [3H]flunitrazepam binding to GABA-A benzodiazepine receptor of rat cerebral cortex; type: tissue-based
[3] = tested on: GABA-A receptor; anion channel; assay: Inhibition of [3H]flunitrazepam binding to GABA-A benzodiazepine receptor of rat cerebral cortex at 500 nM; type: tissue-based
In short: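 Rat cerebral cortex membranes were incubated with [3H]flunitrazepam in the presence of the test agent at a single concentration (nM), run in triplicate with under 7% variation between values. Binding is reported as % inhibition of [3H]flunitrazepam binding.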

[4] = tested on: Rattus norvegicus; assay: Minimum effective dose (ip) tested for its anxiolytic activity in rat using the shock-induced suppression of drinking (SSD) test; NS is No Significant activity at 25 mg/Kg; type: functional, organism-based
In short: (§1)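 Shock-induced suppression of drinking (Vogel-type conflict) in rats, with compounds given intraperitoneally at one or more dose levels, 8 rats per dose. MED is the lowest dose giving a significant increase (p < 0.05, Student's t test) in the mean number of shocks taken versus vehicle control.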

[5] = tested on: Rattus norvegicus; assay: Minimum effective dose (ip) tested for its anxiolytic activity in rat using the shock-induced suppression of drinking (SSD) test.; type: functional; settings: read-out: MED; in short: as §1

Compound | minimal effective dose [1] | pIC50 [2] | further results
CC#CCCn1ncc2c(N)c(C(=O)OCC3CC3)c(C)nc21 | 12.5 mg/kg | 6.50 | –
CCCCCn1ncc2c(N)c(C(=O)NC)cnc21 | 12.5 mg/kg | 6.45 | –
CC#CCCn1ncc2c(N)c(C(=O)N(C)CCC)cnc21 | 12.5 mg/kg | – | IC50 [3]: Not Active
C#CCN(C)C(=O)c1cnc2c(cnn2CCCCC)c1N | 6.3 mg/kg | – | IC50 [3]: Not Active
CCCCCn1ncc2c(N)c(C(=O)N3CCC3)cnc21 | 50 mg/kg | 6.86 | –
CCCCCn1ncc2c(N)c(C(=O)NCC)cnc21 | 12.5 mg/kg | 6.96 | –
CCOC(=O)c1c(C)nc2c(cnn2CCCC(C)(C)C)c1N | – | 6.39 | NS [4]: inactive
CCCCn1ncc2c(N)c(C(=O)OCC)c(C)nc21 | 40 mg/kg | 7.30 | –
CCCn1ncc2c(N)c(C(=O)OCC)c(C)nc21 | – | 6.39 | minimal effective dose [5]: 80 mg/kg
CNC1=Nc2ccc(Cl)cc2C(c2ccccc2)=[N+]([O-])C1 [CHLORDIAZEPOXIDE] | 10 mg/kg | 6.48 | –
CCCCCn1ncc2c(N)c(C(=O)N(CC)CC)cnc21 | 25 mg/kg | – | IC50 [3]: Not Active
CCCCCCn1ncc2c(N)c(C(=O)OCC)c(C)nc21 | – | 6.49 | minimal effective dose [5]: 50 mg/kg
C=CCOC(=O)c1c(C)nc2c(cnn2CC=C)c1N | 25 mg/kg | 6.95 | –
CCCCCn1ncc2c(N)c(C(=O)NCCC)cnc21 | 25 mg/kg | 7.05 | –
C=CCOC(=O)c1c(C)nc2c(cnn2CCCCC)c1N | 25 mg/kg | 7.68 | –
CCCCCn1ncc2c(N)c(C(=O)N(C)C)cnc21 | 12.5 mg/kg | – | IC50 [3]: Not Active
C#CCCCn1ncc2c(N)c(C(=O)OCC)c(C)nc21 | 25 mg/kg | 7.51 | –
CCOC(=O)c1c(C)nc2c(cnn2CC(C)CC)c1N (stereo not drawn) | – | 6.41 | minimal effective dose [5]: 25 mg/kg
CCCCCn1ncc2c(N)c(C(=O)N3CCCC3)cnc21 | – | – | minimal effective dose [5]: 50 mg/kg; IC50 [3]: Not Active
CCCCNc1c(C(=O)OCC)c(C)nc2c1cnn2CC [TRACAZOLATE] | 40 mg/kg | – | –
C=CCNC(=O)c1cnc2c(cnn2CCCCC)c1NCCCC | – | – | NS [4]: inactive; IC50 [3]: Not Active
C#CCOC(=O)c1c(C)nc2c(cnn2CCCCC)c1N | 25 mg/kg | 7.05 | –
CCCCCn1ncc2c(N)c(C(=O)Nc3ccccc3)cnc21 | – | 6.10 | minimal effective dose [5]: 50 mg/kg

Compound | minimal effective dose [1] | pIC50 [2] | further results
CC#CCNC(=O)c1cnc2c(cnn2CCCCC)c1N | 6.3 mg/kg | 7.08 | –
C#CCCCCn1ncc2c(N)c(C(=O)OCC=C)c(C)nc21 | 25 mg/kg | 8.07 | –
C=CCN(CC=C)C(=O)c1cnc2c(cnn2CCCCC)c1N | 25 mg/kg | – | IC50 [3]: Not Active
CCCCCn1ncc2c(N)c(C(=O)OCC3CC3)c(C)nc21 | 12.5 mg/kg | 6.88 | –
C=CCN(C)C(=O)c1cnc2c(cnn2CCCCC)c1N | 12.5 mg/kg | – | IC50 [3]: Not Active
CC#CCCn1ncc2c(N)c(C(=O)NCCC)cnc21 | 6.3 mg/kg | 6.30 | –
CCOC(=O)c1c(C)nc2c(cnn2Cc2ccccc2)c1N | – | 6.81 | MED [4]: inactive
CCCCCn1ncc2c(N)c(C(=O)OCCC3CC3)c(C)nc21 | – | 7.29 | minimal effective dose [5]: 50 mg/kg
CCCCCn1ncc2c(N)c(C(=O)NC3CC3)cnc21 | 12.5 mg/kg | 6.51 | –
CCCCCn1ncc2c(N)c(C(=O)NCc3ccccc3)cnc21 | 25 mg/kg | 7.44 | –
CC#CCCn1ncc2c(N)c(C(=O)OCC)c(C)nc21 | 25 mg/kg | 6.23 | –
C=CCOC(=O)c1c(C)nc2c(cnn2CCC2CC2)c1N | 25 mg/kg | 7.80 | –
C#CCCn1ncc2c(N)c(C(=O)OCC=C)c(C)nc21 | 50 mg/kg | 6.80 | –
CCCCCn1ncc2c(N)c(C(=O)OCCC)c(C)nc21 | – | 7.30 | minimal effective dose [5]: 25 mg/kg
CCOC(=O)c1c(C)nc2c(cnn2CCC(C)C)c1N | 100 mg/kg | 7.41 | –
C=CCOC(=O)c1cnc2c(cnn2CCC(C)C)c1N | – | 8.24 | minimal effective dose [5]: 25 mg/kg
C=CCCCn1ncc2c(N)c(C(=O)OCC=C)c(C)nc21 | 25 mg/kg | 8.01 | –
CCOC(=O)c1c(C)nc2c(cnn2CCC(C)CC)c1N (stereo not drawn) | – | 7.10 | minimal effective dose [5]: 25 mg/kg
C#CCCCn1ncc2c(N)c(C(=O)OCC=C)c(C)nc21 | 12.5 mg/kg | 8.26 | –
C#CCN(CC#C)C(=O)c1cnc2c(cnn2CCCCC)c1N | 12.5 mg/kg | – | IC50 [3]: Not Active
C=CCNC(=O)c1c[n+]([O-])c2c(cnn2CCCCC)c1N | 12.5 mg/kg | 7.28 | –
CCOC(=O)c1c(C)nc2c(cnn2CC)c1NC | – | – | MED [4]: inactive
C#CCNC(=O)c1cnc2c(cnn2CCCCC)c1N | 6.3 mg/kg | 7.22 | –

Compound | minimal effective dose [1] | pIC50 [2] | further results
C=CCN(C)C(=O)c1cnc2c(cnn2CCC#CC)c1N | 12.5 mg/kg | – | IC50 [3]: Not Active
CCCCCn1ncc2c(N)c(C(=O)N(C)CCC)cnc21 | 6.3 mg/kg | – | IC50 [3]: Not Active
C=CCOC(=O)c1c(C)nc2c(cnn2CCCC)c1N | 25 mg/kg | 7.68 | –
CCCCCn1ncc2c(N)c(C(=O)OCC)c(C)nc21 | 50 mg/kg | 7.24 | –
CC#CCCn1ncc2c(N)c(C(=O)NCC3CC3)cnc21 | 3.1 mg/kg | 6.57 | –
CCCCCn1ncc2c(N)c(C(=O)NOCC)cnc21 | 12.5 mg/kg | 6.27 | –
CCCCCn1ncc2c(N)c(C(=O)OCC)cnc21 | – | – | MED [4]: inactive
C=CCOC(=O)c1c(C)nc2c(cnn2CCC(C)C)c1N | 50 mg/kg | 7.89 | –
CCCCCn1ncc2c(N)c(C(=O)NC(C)C)cnc21 | – | 6.38 | minimal effective dose [5]: 25 mg/kg
C=CCNC(=O)c1cnc2c(cnn2CCCCC)c1O | 50 mg/kg | – | IC50 [3]: Not Active
CCCCCn1ncc2c(N)c(C(=O)NCC3CC3)cnc21 | 6.3 mg/kg | 7.46 | –
C=CCOC(=O)c1c(C)nc2c(cnn2CCC#CC)c1N | 25 mg/kg | 7.10 | –
CCCCCn1ncc2c(N)c(C(=O)OCCCC)c(C)nc21 | – | 6.95 | minimal effective dose [5]: 50 mg/kg
C=CCNC(=O)c1cnc2c(cnn2CCCCC)c1N | 12.5 mg/kg | 7.55 | –
CCOC(=O)c1c(C)nc2c(cnn2CC)c1N | – | 6.34 | minimal effective dose [5]: 75 mg/kg
CCCCCn1ncc2c(N)c(C(=O)NCCCC)cnc21 | 50 mg/kg | 7.10 | –
CCCCCn1ncc2c(N)c(C(=O)N(CC)CCC)cnc21 | 25 mg/kg | – | IC50 [3]: Not Active
CCCCCn1ncc2c(N)c(C(=O)OCc3ccccc3)c(C)nc21 | – | 7.00 | MED [4]: inactive
C#CCCCn1ncc2c(N)c(C(=O)OCC3CC3)c(C)nc21 | 12.5 mg/kg | 7.66 | –
C=C(C)COC(=O)c1c(C)nc2c(cnn2CCCCC)c1N | – | 7.16 | MED [4]: inactive
C=CCCn1ncc2c(N)c(C(=O)OCC=C)c(C)nc21 | 25 mg/kg | 7.27 | –
CCCCCn1ncc2c(N)c(C(N)=O)cnc21 | 12.5 mg/kg | 5.61 | –
